Test results published in ChEMBL document CHEMBL4689842, “EUbOPEN Chemogenomics Library wave 1” (2021).

System: HEK-293T
Test: Multiplex assay against HEK293T;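 as to Population Tubulin-Different-Phenotype (%): share of the cells with healthy nuclei that show this phenotype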
Assay type: toxicity, cell-based
Settings: human
Outline: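 Values for tubulin, mitochondrial-mass and membrane-permeability phenotypes are per cents of cells with healthy nuclei. These cells were identified by CellPathfinder machine-learning gating of live cells that had been stained at seeding with Hoechst33342, BioTracker Green Microtubule Cytoskeleton Dye, MitoTracker Red and Annexin V Alexa Fluor 680 and imaged on a CQ1 microscope at 37°C and 5% CO2 after compound addition. The gating first set Hoechst high-intensity objects apart from normal cells, then split normal cells into healthy, pyknosed or fragmented nuclei, and pyknosed cells into mitotic or apoptotic.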

[1] = 12 h, 1 µM, compound concentration 1 uM, replicate 1
[2] = 12 h, 1 µM, compound concentration 1 uM, replicate 2
[3] = 12 h, 10 µM, compound concentration 10 uM, replicate 1
[4] = 12 h, 10 µM, compound concentration 10 uM, replicate 2
[5] = 24 h, 1 µM, compound concentration 1 uM, replicate 1
[6] = 24 h, 1 µM, compound concentration 1 uM, replicate 2
[7] = 24 h, 10 µM, compound concentration 10 uM, replicate 1
[8] = 24 h, 10 µM, compound concentration 10 uM, replicate 2
[9] = 48 h, 1 µM, compound concentration 1 uM, replicate 1
[10] = 48 h, 1 µM, compound concentration 1 uM, replicate 2
[11] = 48 h, 10 µM, compound concentration 10 uM, replicate 1
[12] = 48 h, 10 µM, compound concentration 10 uM, replicate 2

With CC(C)OC(=O)N1CCC(Oc2ncnc3c2cnn3-c2ccc(S(C)(=O)=O)cc2F)CC1 the “Population Apoptotic (%)” value [1] was 57%, the “Population Fragmented Nuclei (%)” value [1] was 8% and the “Population Healthy Nuclei (%)” value [1] was 35%. For the same molecule, the “Population Hoechst High Intensity Objects (%)” value [1] was 14%, the “Population Membrane Permeable-Phenotype (%)” value [1] was 4% and the “Population Mitochondria Different-Phenotype (%)” value [1] was 80%. For the same molecule, the “Population Mitotic Cells (%)” value [1] was 42%, the “Population Normal (%)” value [1] was 85% and the “Population Pyknosed Nuclei (%)” value [1] was 56%. For the same molecule, the “Population Tubulin-Different-Phenotype (%)” value [1] was 39%, the “Total Cell Count” value [1] was 225 and the “Population Apoptotic (%)” value [2] was 12%. For the same molecule, the “Population Fragmented Nuclei (%)” value [2] was 5%, the “Population Healthy Nuclei (%)” value [2] was 49% and the “Population Hoechst High Intensity Objects (%)” value [2] was 4%. The “Population Membrane Permeable-Phenotype (%)” value [2] was 5%, the “Population Mitochondria Different-Phenotype (%)” value [2] was 11% and the “Population Mitotic Cells (%)” value [2] was 87%. The “Population Normal (%)” value [2] was 95%, the “Population Pyknosed Nuclei (%)” value [2] was 44% and the “Population Tubulin-Different-Phenotype (%)” value [2] was 9%. For the same molecule, the “Total Cell Count” value [2] was 220, the “Population Apoptotic (%)” value [3] was 53% and the “Population Fragmented Nuclei (%)” value [3] was 16%. For the same molecule, the “Population Healthy Nuclei (%)” value [3] was 32%, the “Population Hoechst High Intensity Objects (%)” value [3] was 18% and the “Population Membrane Permeable-Phenotype (%)” value [3] was 6%. The “Population Mitochondria Different-Phenotype (%)” value [3] was 93%, the “Population Mitotic Cells (%)” value [3] was 46% and the “Population Normal (%)” value [3] was 81%. The “Population Pyknosed Nuclei (%)” value [3] was 51%, the “Population Tubulin-Different-Phenotype (%)” value [3] was 61% and the “Total Cell Count” value [3] was 186. For the same molecule, the “Population Apoptotic (%)” value [4] was 5%, the “Population Fragmented Nuclei (%)” value [4] was 5% and the “Population Healthy Nuclei (%)” value [4] was 45%. For the same molecule, the “Population Hoechst High Intensity Objects (%)” value [4] was 3%, the “Population Membrane Permeable-Phenotype (%)” value [4] was 8% and the “Population Mitochondria Different-Phenotype (%)” value [4] was 15%. The “Population Mitotic Cells (%)” value [4] was 94%, the “Population Normal (%)” value [4] was 96% and the “Population Pyknosed Nuclei (%)” value [4] was 49%. For the same molecule, the “Population Tubulin-Different-Phenotype (%)” value [4] was 20%, the “Total Cell Count” value [4] was 220 and the “Population Apoptotic (%)” value [5] was 51%. For the same molecule, the “Population Fragmented Nuclei (%)” value [5] was 11%, the “Population Healthy Nuclei (%)” value [5] was 39% and the “Population Hoechst High Intensity Objects (%)” value [5] was 15%. The “Population Membrane Permeable-Phenotype (%)” value [5] was 4%, the “Population Mitochondria Different-Phenotype (%)” value [5] was 58% and the “Population Mitotic Cells (%)” value [5] was 48%. The “Population Normal (%)” value [5] was 84%, the “Population Pyknosed Nuclei (%)” value [5] was 48% and the “Population Tubulin-Different-Phenotype (%)” value [5] was 35%. For the same molecule, the “Total Cell Count” value [5] was 254, the “Population Apoptotic (%)” value [6] was 11% and the “Population Fragmented Nuclei (%)” value [6] was 7%. For the same molecule, the “Population Healthy Nuclei (%)” value [6] was 62%, the “Population Hoechst High Intensity Objects (%)” value [6] was 3% and the “Population Membrane Permeable-Phenotype (%)” value [6] was 9%. The “Population Mitochondria Different-Phenotype (%)” value [6] was 11%, the “Population Mitotic Cells (%)” value [6] was 88% and the “Population Normal (%)” value [6] was 96%. For the same molecule, the “Population Pyknosed Nuclei (%)” value [6] was 29%, the “Population Tubulin-Different-Phenotype (%)” value [6] was 16% and the “Total Cell Count” value [6] was 277. For the same molecule, the “Population Apoptotic (%)” value [7] was 46%, the “Population Fragmented Nuclei (%)” value [7] was 13% and the “Population Healthy Nuclei (%)” value [7] was 38%. For the same molecule, the “Population Hoechst High Intensity Objects (%)” value [7] was 18%, the “Population Membrane Permeable-Phenotype (%)” value [7] was 1% and the “Population Mitochondria Different-Phenotype (%)” value [7] was 75%. For the same molecule, the “Population Mitotic Cells (%)” value [7] was 53%, the “Population Normal (%)” value [7] was 81% and the “Population Pyknosed Nuclei (%)” value [7] was 48%. For the same molecule, the “Population Tubulin-Different-Phenotype (%)” value [7] was 67%, the “Total Cell Count” value [7] was 194 and the “Population Apoptotic (%)” value [8] was 3%. The “Population Fragmented Nuclei (%)” value [8] was 4%, the “Population Healthy Nuclei (%)” value [8] was 65% and the “Population Hoechst High Intensity Objects (%)” value [8] was 3%. The “Population Membrane Permeable-Phenotype (%)” value [8] was 4%, the “Population Mitochondria Different-Phenotype (%)” value [8] was 22% and the “Population Mitotic Cells (%)” value [8] was 96%. For the same molecule, the “Population Normal (%)” value [8] was 96%, the “Population Pyknosed Nuclei (%)” value [8] was 30% and the “Population Tubulin-Different-Phenotype (%)” value [8] was 29%. For the same molecule, the “Total Cell Count” value [8] was 268, the “Population Apoptotic (%)” value [9] was 59% and the “Population Fragmented Nuclei (%)” value [9] was 14%. For the same molecule, the “Population Healthy Nuclei (%)” value [9] was 48%, the “Population Hoechst High Intensity Objects (%)” value [9] was 16% and the “Population Membrane Permeable-Phenotype (%)” value [9] was 5%. The “Population Mitochondria Different-Phenotype (%)” value [9] was 21%, the “Population Mitotic Cells (%)” value [9] was 40% and the “Population Normal (%)” value [9] was 83%. The “Population Pyknosed Nuclei (%)” value [9] was 36%, the “Population Tubulin-Different-Phenotype (%)” value [9] was 25% and the “Total Cell Count” value [9] was 312. For the same molecule, the “Population Apoptotic (%)” value [10] was 5%, the “Population Fragmented Nuclei (%)” value [10] was 8% and the “Population Healthy Nuclei (%)” value [10] was 79%. The “Population Hoechst High Intensity Objects (%)” value [10] was 3%, the “Population Membrane Permeable-Phenotype (%)” value [10] was 3% and the “Population Mitochondria Different-Phenotype (%)” value [10] was 4%. For the same molecule, the “Population Mitotic Cells (%)” value [10] was 94%, the “Population Normal (%)” value [10] was 96% and the “Population Pyknosed Nuclei (%)” value [10] was 11%. For the same molecule, the “Population Tubulin-Different-Phenotype (%)” value [10] was 17%, the “Total Cell Count” value [10] was 463 and the “Population Apoptotic (%)” value [11] was 50%. The “Population Fragmented Nuclei (%)” value [11] was 18%, the “Population Healthy Nuclei (%)” value [11] was 41% and the “Population Hoechst High Intensity Objects (%)” value [11] was 16%. For the same molecule, the “Population Membrane Permeable-Phenotype (%)” value [11] was 3%, the “Population Mitochondria Different-Phenotype (%)” value [11] was 60% and the “Population Mitotic Cells (%)” value [11] was 49%. The “Population Normal (%)” value [11] was 83%, the “Population Pyknosed Nuclei (%)” value [11] was 39% and the “Population Tubulin-Different-Phenotype (%)” value [11] was 53%. For the same molecule, the “Total Cell Count” value [11] was 237, the “Population Apoptotic (%)” value [12] was 11% and the “Population Fragmented Nuclei (%)” value [12] was 5%. The “Population Healthy Nuclei (%)” value [12] was 82%, the “Population Hoechst High Intensity Objects (%)” value [12] was 3% and the “Population Membrane Permeable-Phenotype (%)” value [12] was 4%. For the same molecule, the “Population Mitochondria Different-Phenotype (%)” value [12] was 3%, the “Population Mitotic Cells (%)” value [12] was 88% and the “Population Normal (%)” value [12] was 96%. The “Population Pyknosed Nuclei (%)” value [12] was 11%, the “Population Tubulin-Different-Phenotype (%)” value [12] was 23% and the “Total Cell Count” value [12] was 480.
